Source: PubChem BioAssay
Autophagy mod – autophagy modulation, high-content screen | MEF GFP-LC3 puncta imaging; test concentration mostly 10 µM | calls only at 10 µM (by protocol) | actives 0.98% (n = 190,000) | AID 463193;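 active = percentage of spot-positive cells more than 3 SD above its plate mean, without a fluorescence outlier flag or 80% toxicity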;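 also: spot-positive cell cutoff set from DMSO-treated cells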
CHOP inhibitor – blocks CHOP induction under ER stress; CHO-K1 CHOP-promoter luciferase, tunicamycin-induced, 15-18 h; inhibition, % at 10 µM; actives 3.8% (n = 220,000); AID 2732;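 active = compounds that reduced the stress-induced luciferase reporter signal by more than about 70% of percent inhibition, limit read from the data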;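 also: 0% = tunicamycin plus vehicle and 100% = wells without tunicamycin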
Lmaj promast – inhibitors of Leishmania major promastigote growth | AID 1063 | Leishmania major promastigotes, resazurin fluorescence viability | inhibition, % at 10 µM | actives 9% (n = 200,000); in the data active = inhibition above about 50%;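 also: promastigotes grown with compound for 44 hours at 28 °C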
MT stabilize HCS – stabilizes microtubules in HeLa cells | actives 0.83% (n = 200,000) | HeLa tubulin immunostaining HCS, 24 h; share of cells brighter than vehicle mean+2SD | % tubulin-high responders, % at 10 µM;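 active = plate Z-score above 3 for both tubulin-high and condensed-nucleus cell shares, with cell loss under 80%, at 10 µM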;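 also: anti alpha tubulin signal scored within the nucleus-defined area of each cell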
bCat nuc transl – alters nuclear translocation of beta-catenin in HeLa cells. immunofluorescence imaging. nuclear translocation activity, % at 5 µM. actives 0.3% (n = 190,000);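 active = nuclear translocation activity above 50% at 5 µM, with a well cell count of 50 or more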;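 also: per-cell ratio of nuclear to cytoplasmic median beta-catenin stain intensity; plate controls were DMSO negative control for no effect and GSK-3 inhibitor IX positive control for full effect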
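test system = HeLa cells, endogenous beta-catenin | dosing = single 5 µM dose plus 0.02–20 µM confirmation series | times = compound treatment 24 h, 37°C, 5% CO2 | technique = beta-catenin immunofluorescence imaging with DAPI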
Dynein cargo inh – blocks dynein driven cargo transport along microtubules | actives 0.47% (n = 220,000) | 3617.4 mouse cells, GR-EGFP nuclear translocation imaging; test concentration mostly 20 µM; stimulated with dexamethasone, 1 µM; stronger effect = lower value | z-score, hits read low;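 active = plate z-score of nuclear minus cytoplasmic receptor signal below a set negative limit, without overly bright fluorescence or cell loss, cut at about -3.5 in these data, passing the limit was not always enough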;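 also: z-score of nuclear minus cytoplasmic ring GR-EGFP intensity difference per well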
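medium = tetracycline-free induction medium containing charcoal-stripped FBS | probe or stimulus = dexamethasone, 1.0 µM final | timing = 48 h induction, then 1 h compound, then 30 min agonist, 37 °C | detection = automated 10x imaging of fixed Hoechst-stained cells | read-out basis = nuclear versus cytoplasmic GR-EGFP signal, averaged per well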
Active calls of the source: *; i = inactive; . = no result given; + = active, no number. Shown are actives, neighbours in structure and some others; about 12% of the full set was active somewhere.

SMILES | Autophagy mod | CHOP inhibitor | Lmaj promast | MT stabilize HCS | bCat nuc transl | Dynein cargo inh
COc1ccc(C(=O)Nc2ccc3c(c2)C(=O)c2ccccc2C3=O)cc1OC | i | 2.7 | -7.3 | 6.0 | -0.6 | 0.63
c1ccc(OCCN2C3=NCCN3c3ccccc32)cc1 | i | -2.7 | 100.5* | 3.9 | -1.8 | 0.0611
CCCCNS(=O)(=O)c1ccc(OC)c2ncccc12 | i | -11.7 | -3.8 | 4.4 | -1.1 | 0.222
O=C(CN1CCN(CCN2C(=O)c3cccc4cccc(c34)C2=O)CC1)c1ccc(F)cc1 | i | 33.5 | 36.6 | 2.1 | -1.6 | -0.0494
Cc1cc(C(=O)N2CCN(c3cccc(Cl)c3)CC2)c(C)o1 | i | . | 10.8 | 59.8* | . | -0.745
NC(=S)N/N=C/c1ccc(-c2ccc(Cl)c(Cl)c2)o1 | i | 47.5 | 96.2* | 5.0 | 4.7 | -0.431
O=C(OCCCN1CCCC1)C1(c2ccccc2)CCCC1 | i | -5.2 | 99.8* | 3.1 | . | 0.818
CCOc1ccc2nc(NC(=O)c3c([N+](=O)[O-])cnn3CC)sc2c1 | i | 18.9 | 62.6* | 2.6 | . | -0.718
COc1ccc(-n2nc(C)cc2N)cc1 | i | -22.9 | -5.9 | 3.0 | 1.7 | 0.207
Cc1cccc(OCc2nnc(SCC(=O)N3CC(=O)Nc4ccccc43)o2)c1 | i | 4.4 | -0.5 | 4.4 | 2.0 | -0.681
COc1ccccc1OCCCCN1CCN(C(c2ccccc2)c2ccccc2)CC1 | i | 86.3* | 93.2* | 3.2 | 1.2 | 0.866
CCOC(=O)N1CCC(NC(=S)Nc2ccc3nc(N4CCN(C)CC4)cc(C)c3c2)CC1 | i | 19.4 | 15.5 | 1.8 | -1.7 | 0.914
CCc1nc2oc3ccccc3c(=O)c2c(=O)n1Cc1ccccc1 | i | 11.1 | 8.7 | 5.9 | -3.0 | 0.525
O=C(/C=C/c1cccs1)NC(=S)NNC(=O)Cc1cccs1 | i | 35.7 | 63.8* | 4.8 | 0.3 | -1.06
Cc1ccc(-c2cc(C(=O)N3CCCc4ccccc43)c3ccccc3n2)cc1 | i | 26.2 | 35.9 | 2.4 | -1.6 | 0.62
CC(C)C[C@@H]1NC(=O)[C@H](CO)NC(=O)c2cc([N+](=O)[O-])cc(I)c2OCC[C@@H](C(N)=O)NC1=O | i | 9.9 | -4.7 | 3.1 | . | -0.457
CC(C)(C)NC(=O)NC(=O)COC(=O)c1cc[n+]([O-])cc1 | i | 9.9 | -7.9 | 3.5 | -2.9 | 0.861
Cc1ccccc1SCCNC(=O)c1ccccc1Br | i | 12.1 | -4.2 | 3.7 | 3.4 | -0.267
COc1cccc(OCC(=O)Nc2cc(Cl)ccc2Oc2ccccc2)c1 | i | 33.5 | 95.4* | 2.0 | 0.3 | -0.638
COc1ccc(Nc2cc(C)nc(NCc3ccccc3)n2)cc1 | . | 62.6 | . | . | 1.2 | -0.909
Clc1ccccc1CN1CCN(CCCc2ccccc2)CC1 | i | 38.1 | 92.8* | 2.0 | 1.5 | 0.598
COc1ccc(-c2nn(C)c3sc(C(=O)N4CCOCC4)cc23)cc1OC | i | 25.4 | -0.8 | 1.9 | 0.6 | -0.336
Cc1ccc(C(=O)Nc2ccccc2C(=O)NCc2ccccc2)cc1 | i | 80.2* | 14.5 | 3.4 | -4.6 | 1.13
COC(=O)c1cc(=O)nc2sccn12 | i | 67.6 | 0.2 | 1.3 | -4.8 | -0.67
CCN1C(=O)C(=O)N(CC(=O)Nc2ccccc2Oc2ccccc2)C1=O | i | 20.5 | -3.5 | 2.2 | 1.3 | -1.04
SMILES | Autophagy mod | CHOP inhibitor | Lmaj promast | MT stabilize HCS | bCat nuc transl | Dynein cargo inh
CCOC(=O)C(NC(C)=O)C(=O)Nc1ccc(C)cc1C (stereo not given) | i | 2.1 | -6.8 | 3.0 | -0.8 | -1.78
CCN(CC)CCCn1c(C)cc2c(c1=O)C(c1cccc(Cl)c1)C(C#N)=C(N)O2 (stereo not given) | i | -6.5 | 66.5* | 3.3 | -2.4 | -0.149
CCNC(=O)c1ccc(C23CC4CC(CC(C4)C2)C3)o1 | i | 26.5 | 89.0* | 3.3 | -1.0 | -0.214
O=C(Cn1c(=O)n(CCCC(=O)NC2CCCC2)c(=O)c2ccccc21)NCCC1=CCCCC1 | i | 64.1 | -5.1 | 2.5 | . | -0.729
C/C(Cl)=C/Cn1c(=O)c2c(nc(Br)n2Cc2ccccc2)n(C)c1=O | i | 54.9 | 15.0 | 4.2 | -0.1 | -0.562
CC(NC(=O)/C(C#N)=C/c1ccco1)c1ccccc1 (stereo not given) | . | -3.3 | . | . | -0.1 | 0.121
CCOC(=O)c1nn(-c2ccc(OC)cc2)c(=O)c2c(N)scc12 | i | 19.1 | 0.1 | 4.2 | 0.4 | 1.37
CCOc1cc2c(cc1OCC)C(c1ccccc1)N(c1ccccc1)C(=O)C2 (stereo not given) | i | 12.9 | 81.0* | 2.6 | -0.8 | -0.321
O=C(c1ccc2c(c1)OCO2)C1CCCN(C2CCN(CCc3ccccc3)CC2)C1 (stereo not given) | i | -3.4 | 98.3* | 2.1 | -3.9 | 0.358
CCCCCCCCCCC(=O)NNC(=O)c1c(O)c2ccccc2n(CC)c1=O | i | 20.8 | 6.7 | 4.5 | 0.3 | 0.103
Cc1nc(Sc2nnnn2C)c2c3c(sc2n1)CCC3 | + | -100.1 | 25.9 | 3.8 | 1.9 | 0.415
C=CCn1c(O)c(N=NC(=S)Nc2cccc(C)c2)c2ccccc21 | i | -51.3 | 98.7* | 2.7 | 0.3 | -0.595
C=CCn1c(SCC(=O)NCc2ccc3c(c2)OCO3)nc2scc(-c3ccccc3)c2c1=O | i | 31.3 | 3.6 | 3.6 | -1.2 | -0.477
CCc1c(C#N)c(SCCC(=O)Nc2ccc(C)cc2)nc2c1C(=O)CC(C)(C)C2 | i | 85.4* | 9.1 | 2.4 | 3.4 | -0.452
CC1=CC2=NC(=O)/C(=C/c3cccs3)C(=N)N2O1 | . | 2.4 | . | . | 1.2 | 1.4
Cn1nc(C(=O)OCC(=O)NC2CCS(=O)(=O)C2)c2ccccc2c1=O (stereo not given) | i | 1.9 | -5.6 | 2.8 | -0.8 | 0.984
CSc1ccc(/C=N/Nc2cccc(C(=O)O)c2)cc1 | i | 84.9* | 24.6 | 2.1 | -1.3 | -0.00873
O=C1c2ccccc2C(=O)N1n1c(=O)[nH]c2ccccc2c1=O | i | 14.7 | -4.9 | 4.1 | 2.7 | -0.574
CN(C)C(=O)c1ccc(NC(=O)COc2ccc([N+](=O)[O-])cc2)cc1 | i | 0.6 | -10.4 | 8.1 | 0.7 | -0.246
COc1ccccc1C(=O)NNC(=O)c1ccc(NC(=O)C(C)C)cc1 | i | -4.6 | -4.9 | 2.6 | -5.9 | -0.0396
CC(C)(C)c1ccc(COC(=O)Nc2ccc(F)cc2)cc1 | i | 77.1* | -6.0 | 1.7 | 3.5 | 1.28
CCCCSc1nc(C)cc(SCC(=O)N/N=C/c2cccc(OC)c2O)n1 | i | 74.6* | 98.7* | 1.9 | 1.8 | -0.322
Cc1cccc(C)c1OCC(O)Cn1nnc2ccccc21 (stereo not given) | i | 12.6 | -2.7 | 3.3 | -0.5 | 0.175
COc1ccc(OC(=O)CN2C(=O)C3C4CCC(C4)C3C2=O)cc1 (stereo not given) | i | 15.1 | 2.4 | 5.3 | 0.0 | 1.26
O=C(c1ccc2c3c(cccc13)CC2)C1CCCN(Cc2ccccn2)C1 (stereo not given) | i | 7.9 | 64.5* | 2.3 | -2.1 | -0.727
O=C1c2cccc3cccc(c23)C(=O)N1CCN1CCN(C(=S)Nc2ccc(F)cc2)CC1 | i | 22.3 | 59.4* | 2.7 | -2.2 | -0.175
